The target in experiment [1] is T1, KiSS-1 receptor (Rattus norvegicus, UniProt Q924U1). As to the kind of experiment: Agonist activity at rat KISS1R transfected in CHO cells assessed as intracellular calcium flux after 24 hrs by functional FLIPR assay. It counts as cell-based. Background: A change in cytosolic calcium serves as a functional read-out for many receptors and channels.
The target of experiment [2] is T2, KiSS-1 receptor (Homo sapiens, UniProt Q969F8). As to the kind of experiment: Agonist activity at human KISS1R transfected in CHO cells assessed as intracellular calcium flux after 24 hrs by functional FLIPR assay. It is filed as cell-based. The procedure, abridged:
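CHO cells stably expressing human KISS1R were seeded at 15 000 cells/mL, cultured 24 h, then loaded with fluo-3 for 1 h at 37 °C in HBSS/HEPES (pH 7.4) with probenecid and FBS. Cells were washed in HBSS with 2.5 mM probenecid. Peptides came from 1 mM DMSO stocks diluted in buffer containing probenecid, 0.2% BSA and 0.1% CHAPS. Fluorescence was recorded on FLIPR for 3 min; peak counts over 0–180 s gave agonist activity.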

Experiment [3] addresses T2, KiSS-1 receptor. As to the kind of experiment: Displacement of radioligand from human KISS1R transfected in CHO cells. It is filed as cell-based. The method in brief: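 Binding used membrane fractions prepared from CHO cells expressing recombinant human KISS1R.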
Experiment [4] deals with Rattus norvegicus. As to the kind of experiment: Testosterone-suppressive activity in Crl:CD(SD) rat assessed as number of animal with plasma testosterone level below the limit of detection at 2 nmol/hr, sc through osmotic pumps measured after 6 days by RIA. It counts as functional. The method in brief: (§1)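 Peptide was dissolved in distilled water or 50% DMSO as 0.1–2 mM pump solutions and delivered by ALZET osmotic pumps implanted subcutaneously in the back of 9-week-old male Crl:CD(SD) rats (n = 5) under ether. Controls received distilled-water pumps. After 6 days, rats were decapitated and plasma was recovered with aprotinin/EDTA. Testosterone was measured by RIA, and the number of rats below the detection limit (0.04 ng/mL) was counted.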

In experiment [5] the test system is Rattus norvegicus. As to the kind of experiment: Testosterone-suppressive activity in Crl:CD(SD) rat assessed as number of animal with plasma testosterone level below the limit of detection at 0.5 nmol/hr, sc through osmotic pumps measured after 6 days by RIA. It is filed as functional. The method in brief:
as §1

Experiment [6] relates to Rattus norvegicus. As to the kind of experiment: Testosterone-suppressive activity in Crl:CD(SD) rat assessed as number of animal with plasma testosterone level below the limit of detection at 0.1 nmol/hr, sc through osmotic pumps measured after 6 days by RIA. It is filed as functional. The method in brief:
as §1

Experiment [7] relates to Rattus norvegicus. The experiment in a line: Testosterone-suppressive activity in Crl:CD(SD) rat assessed as number of animal with plasma testosterone level below the limit of detection at 0.3 nmol/hr, sc through osmotic pumps measured after 6 days by RIA. It is filed as functional. The procedure, abridged: as §1
Experiment [8] addresses T1, KiSS-1 receptor. As to the kind of experiment: Displacement of radioligand from rat KISS1R transfected in CHO cells. It is filed as cell-based.

T1 sequence (Q924U1 whole entry): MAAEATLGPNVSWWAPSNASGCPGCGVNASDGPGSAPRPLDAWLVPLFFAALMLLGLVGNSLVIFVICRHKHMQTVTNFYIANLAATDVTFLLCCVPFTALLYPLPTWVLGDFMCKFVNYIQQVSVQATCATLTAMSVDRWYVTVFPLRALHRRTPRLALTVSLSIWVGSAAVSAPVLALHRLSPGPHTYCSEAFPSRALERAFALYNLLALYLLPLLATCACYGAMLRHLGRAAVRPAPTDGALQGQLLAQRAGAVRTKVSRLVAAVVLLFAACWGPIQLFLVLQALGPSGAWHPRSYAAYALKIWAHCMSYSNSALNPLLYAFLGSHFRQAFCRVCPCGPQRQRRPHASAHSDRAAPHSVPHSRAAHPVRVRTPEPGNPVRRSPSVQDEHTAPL
T2 sequence (Q969F8 whole entry): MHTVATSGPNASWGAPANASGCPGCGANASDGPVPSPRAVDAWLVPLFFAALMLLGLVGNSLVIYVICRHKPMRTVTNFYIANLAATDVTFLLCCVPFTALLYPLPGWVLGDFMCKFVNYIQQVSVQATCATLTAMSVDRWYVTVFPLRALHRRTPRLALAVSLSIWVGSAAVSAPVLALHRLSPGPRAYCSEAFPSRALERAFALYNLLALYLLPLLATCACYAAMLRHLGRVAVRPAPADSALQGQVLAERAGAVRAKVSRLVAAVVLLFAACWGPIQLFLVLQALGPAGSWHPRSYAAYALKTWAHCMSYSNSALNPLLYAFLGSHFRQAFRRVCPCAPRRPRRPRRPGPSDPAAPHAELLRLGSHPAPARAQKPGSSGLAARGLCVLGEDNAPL

As usually defined, the EC50 is the concentration that produces a half-maximal response. Regarding `CNC(=N)NCCC[C@H](NC(=O)[C@H](CC(C)C)NC(=O)NNC(=O)[C@H](Cc1ccccc1)NC(=O)[C@@H](NC(=O)[C@H](C)NC(=O)[C@@H](Cc1c[nH]c2ccccc12)NC(=O)[C@H](N)Cc1ccc(O)cc1)[C@@H](C)O)C(=O)N[C@@H](Cc1c[nH]c2ccccc12)C(N)=O`, the EC50 turned out to be 13 nM in experiment [1] and 0.63 nM in experiment [2].
On to `CNC(=N)NCCC[C@H](NC(=O)[C@H](CC(C)C)NC(=O)NNC(=O)[C@H](Cc1ccccc1)NC(=O)[C@H](CO)NC(=O)[C@H](C)NC(=O)[C@@H](Cc1c[nH]c2ccccc12)NC(=O)[C@H](N)Cc1ccc(O)cc1)C(=O)N[C@@H](Cc1c[nH]c2ccccc12)C(N)=O`, for which the EC50 is 6.8 nM in experiment [1] and 0.49 nM in experiment [2].
Usually Ki stands for the dissociation constant of the complex between target and ligand, obtained from inhibition or displacement. For `CNC(=N)NCCC[C@H](NC(=O)[C@H](CC(C)C)NC(=O)NNC(=O)[C@H](Cc1ccccc1)NC(=O)[C@@H](NC(=O)[C@H](CC(N)=O)NC(=O)[C@@H](Cc1ccncc1)NC(=O)[C@H](N)Cc1ccc(O)cc1)C(C)C)C(=O)N[C@@H](Cc1c[nH]c2ccccc12)C(N)=O`, in experiment [3], the affinity, expressed as Ki, was 0.052 nM. Besides, the EC50 was 12 nM in experiment [1] and 1.8 nM in experiment [2]. For the same compound, the figures for the Activity in experiment [4] and in experiment [5] were 80% and 0%, respectively.
The compound `CC(C)C[C@H](NC(=O)CNC(=O)[C@H](Cc1ccccc1)NC(=O)[C@H](CO)NC(=O)[C@H](CC(N)=O)NC(=O)[C@H](Cc1c[nH]c2ccccc12)NC(=O)[C@H](CC(N)=O)NC(=O)[C@@H](N)Cc1ccc(O)cc1)C(=O)N[C@@H](CCCNC(=N)N)C(=O)N[C@@H](Cc1ccccc1)C(N)=O` [KISSPEPTIN-10] returned a Ki in experiment [3] of 0.035 nM. Moreover, the concentration for a half-maximal effect (EC50) in experiment [2] stood at 0.96 nM.
With `CNC(=N)NCCC[C@H](NC(=O)[C@H](CC(C)C)NC(=O)NNC(=O)[C@H](Cc1ccccc1)NC(=O)[C@@H](NC(=O)[C@H](CC(N)=O)NC(=O)[C@@H](Cc1c[nH]c2ccccc12)NC(=O)[C@H](N)Cc1ccc(O)cc1)C(C)C)C(=O)N[C@@H](Cc1c[nH]c2ccccc12)C(N)=O`, the inhibition constant (Ki) in experiment [3] was determined as 0.028 nM. The results for the EC50 in experiment [1] and in experiment [2] were 2.2 nM and 0.31 nM, respectively. For the same compound, the Activity in experiment [5] stood at 0%.
Consider `CNC(=N)NCCC[C@H](NC(=O)[C@H](CC(C)C)NC(=O)NNC(=O)[C@H](Cc1ccccc1)NC(=O)[C@H](CO)NC(=O)[C@H](CC(N)=O)NC(=O)[C@@H](Cc1ccncc1)NC(=O)[C@H](N)Cc1ccc(O)cc1)C(=O)N[C@@H](Cc1c[nH]c2ccccc12)C(N)=O`, for which the Ki in experiment [3] turned out to be 0.074 nM; in experiment [8], 0.13 nM. Further, the values for the EC50 in experiment [1] and in experiment [2] were 6 nM and 0.87 nM, respectively. The Activity is recorded as 0 rats (n = 5) in experiment [6], 80% in experiment [4], 60% in experiment [5] and 40% in experiment [7].
Regarding `CNC(=N)NCCC[C@H](NC(=O)[C@H](CC(C)C)NC(=O)NNC(=O)[C@H](Cc1ccccc1)NC(=O)[C@@H]1CCCN1C(=O)[C@H](CC(N)=O)NC(=O)[C@@H](Cc1ccncc1)NC(=O)[C@H](N)Cc1ccc(O)cc1)C(=O)N[C@@H](Cc1c[nH]c2ccccc12)C(N)=O`, the affinity in experiment [3] corresponds to a Ki of 0.096 nM. The EC50 in experiment [1] worked out at 13 nM; in experiment [2], 1.2 nM. Also, in experiment [5], the Activity is on record as 20%.
`CNC(=N)NCCC[C@H](NC(=O)[C@H](CC(C)C)NC(=O)NNC(=O)[C@H](Cc1ccccc1)NC(=O)[C@@H]1CC(O)CN1C(=O)[C@H](CC(N)=O)NC(=O)[C@@H](Cc1ccncc1)NC(=O)[C@H](N)Cc1ccc(O)cc1)C(=O)N[C@@H](Cc1c[nH]c2ccccc12)C(N)=O` (stereo partly drawn): the EC50 in experiment [1] turned out to be 95 nM; in experiment [2], 2.8 nM.
The matching figures for `CNC(=N)NCCC[C@H](NC(=O)[C@H](CC(C)C)NC(=O)NNC(=O)[C@H](Cc1ccccc1)NC(=O)[C@H](Cc1c[nH]c2ccccc12)NC(=O)[C@H](CC(N)=O)NC(=O)[C@@H](Cc1ccncc1)NC(=O)[C@H](N)Cc1ccc(O)cc1)C(=O)N[C@@H](Cc1c[nH]c2ccccc12)C(N)=O`: 7.4 nM and 0.59 nM.
`CC[C@H](NC(=O)[C@@H](Cc1c[nH]c2ccccc12)NC(=O)[C@H](N)Cc1ccc(O)cc1)C(=O)N[C@@H](CO)C(=O)N[C@@H](Cc1ccccc1)C(=O)NNC(=O)N[C@@H](CC(C)C)C(=O)N[C@@H](CCCNC(=N)NC)C(=O)N[C@@H](Cc1c[nH]c2ccccc12)C(N)=O`: the Ki in experiment [3] came to 0.12 nM; in experiment [8] it was 0.83 nM. Besides, the values for the EC50 in experiment [1] and in experiment [2] were 2.8 nM and 0.64 nM, respectively. Moreover, the Activity in experiment [4] worked out at 0%.
Consider `CNC(=N)NCCC[C@H](NC(=O)[C@H](CC(C)C)NC(=O)NNC(=O)[C@H](Cc1ccccc1)NC(=O)[C@H](CO)NC(=O)[C@@H](NC(=O)[C@@H](Cc1ccncc1)NC(=O)[C@H](N)Cc1ccc(O)cc1)[C@@H](C)O)C(=O)N[C@@H](Cc1c[nH]c2ccccc12)C(N)=O`, for which the EC50 was 32 nM in experiment [1] and 1.3 nM in experiment [2].
For the compound `CNC(=N)NCCC[C@H](NC(=O)[C@H](CC(C)C)NC(=O)NNC(=O)[C@H](Cc1ccccc1)NC(=O)[C@@H](NC(=O)[C@H](CC(N)=O)NC(=O)[C@@H](Cc1ccncc1)NC(=O)[C@H](N)Cc1ccc(O)cc1)c1ccccc1)C(=O)N[C@@H](Cc1c[nH]c2ccccc12)C(N)=O`, the EC50 was 110 nM in experiment [1] and 4.4 nM in experiment [2].
`CNC(=N)NCCC[C@H](NC(=O)[C@H](CC(C)C)NC(=O)NNC(=O)[C@H](Cc1ccccc1)NC(=O)[C@@H](NC(=O)[C@H](CC(N)=O)NC(=O)[C@@H](Cc1c[nH]c2ccccc12)NC(=O)[C@@H](Cc1ccc(O)cc1)NC(=O)C1CC1)[C@@H](C)O)C(=O)N[C@@H](Cc1c[nH]c2ccccc12)C(N)=O`: the figures for the Ki in experiment [3] and in experiment [8] were 0.034 nM and 0.087 nM, respectively. Also, the concentration for a half-maximal effect (EC50) came to 4.2 nM in experiment [1] and 0.82 nM in experiment [2].
For the compound `CNC(=N)NCCC[C@H](NC(=O)[C@H](CC(C)C)NC(=O)NNC(=O)[C@H](Cc1ccccc1)NC(=O)[C@@H](NC(=O)[C@H](CC(N)=O)NC(=O)[C@@H](Cc1c[nH]c2ccccc12)NC(=O)[C@@H](Cc1ccc(O)cc1)NC(=O)c1ccccc1)[C@@H](C)O)C(=O)N[C@@H](Cc1c[nH]c2ccccc12)C(N)=O`, in experiment [3], the Ki worked out at 0.027 nM. Further, the EC50 was determined as 1.7 nM in experiment [1] and 0.44 nM in experiment [2]. In experiment [6], the Activity was 0 rats (n = 5).
In experiment [3], `CNC(=N)NCCC[C@H](NC(=O)[C@H](CC(C)C)NC(=O)NNC(=O)[C@H](Cc1ccccc1)NC(=O)[C@@H](NC(=O)[C@H](CC(N)=O)NC(=O)[C@@H](Cc1ccncc1)NC(=O)[C@H](N)Cc1ccc(O)cc1)[C@@H](C)O)C(=O)N[C@@H](Cc1c[nH]c2ccccc12)C(N)=O` showed a Ki of 0.086 nM. Besides, the EC50 in experiment [1] turned out to be 5.7 nM; in experiment [2], 1.6 nM.
For the compound `CNC(=N)NCCC[C@H](NC(=O)[C@H](CC(C)C)NC(=O)NNC(=O)[C@H](Cc1ccccc1)NC(=O)[C@H](CO)NC(=O)[C@H](C)NC(=O)[C@@H](Cc1ccncc1)NC(=O)[C@H](N)Cc1ccc(O)cc1)C(=O)N[C@@H](Cc1c[nH]c2ccccc12)C(N)=O`, the Ki in experiment [3] is 0.2 nM; in experiment [8], 3.6 nM. The values for the EC50 in experiment [1] and in experiment [2] were 9.3 nM and 0.7 nM, respectively. The Activity in experiment [4] is 0%.
With `CNC(=N)NCCC[C@H](NC(=O)[C@H](CC(C)C)NC(=O)NNC(=O)[C@H](Cc1ccccc1)NC(=O)[C@@H](NC(=O)[C@H](CC(N)=O)NC(=O)[C@@H](Cc1ccncc1)NC(=O)[C@H](N)Cc1ccc(O)cc1)C(C)(C)C)C(=O)N[C@@H](Cc1c[nH]c2ccccc12)C(N)=O`, the EC50 in experiment [1] amounted to 22 nM; in experiment [2], 1.5 nM.

The record behind these values is ChEMBL document CHEMBL3352485 (J Med Chem, 2014).
